Experiments:
NCI-N87 = assay: Growth inhibition of c-met-independent human NCI-N87 cells after 72 hrs by MTS assay; assay type: functional; settings: NCI-N87, 72 h
MKN-45 = assay: Growth inhibition of c-met-amplified human MKN45 cells after 72 hrs by MTS assay; assay type: functional; settings: MKN-45, 72 h
[1] = molecular target: Hepatocyte growth factor receptor (Homo sapiens, UniProt P08581); assay: Inhibition of recombinant c-met by HTRF assay
[2] = Growth inhibition of c-met-amplified human Hs 746T cells after 72 hrs by MTS assay; assay type: functional; settings: Hs746T
SNU-5 = assay: Growth inhibition of c-met-amplified human SNU5 cells after 72 hrs by MTS assay; assay type: functional; settings: SNU-5, 72 h
[3] = molecular target: T1, Receptor-type tyrosine-protein kinase FLT3 (Homo sapiens, UniProt P36888); assay: Inhibition of FLT3
T1 sequence (P36888 whole entry): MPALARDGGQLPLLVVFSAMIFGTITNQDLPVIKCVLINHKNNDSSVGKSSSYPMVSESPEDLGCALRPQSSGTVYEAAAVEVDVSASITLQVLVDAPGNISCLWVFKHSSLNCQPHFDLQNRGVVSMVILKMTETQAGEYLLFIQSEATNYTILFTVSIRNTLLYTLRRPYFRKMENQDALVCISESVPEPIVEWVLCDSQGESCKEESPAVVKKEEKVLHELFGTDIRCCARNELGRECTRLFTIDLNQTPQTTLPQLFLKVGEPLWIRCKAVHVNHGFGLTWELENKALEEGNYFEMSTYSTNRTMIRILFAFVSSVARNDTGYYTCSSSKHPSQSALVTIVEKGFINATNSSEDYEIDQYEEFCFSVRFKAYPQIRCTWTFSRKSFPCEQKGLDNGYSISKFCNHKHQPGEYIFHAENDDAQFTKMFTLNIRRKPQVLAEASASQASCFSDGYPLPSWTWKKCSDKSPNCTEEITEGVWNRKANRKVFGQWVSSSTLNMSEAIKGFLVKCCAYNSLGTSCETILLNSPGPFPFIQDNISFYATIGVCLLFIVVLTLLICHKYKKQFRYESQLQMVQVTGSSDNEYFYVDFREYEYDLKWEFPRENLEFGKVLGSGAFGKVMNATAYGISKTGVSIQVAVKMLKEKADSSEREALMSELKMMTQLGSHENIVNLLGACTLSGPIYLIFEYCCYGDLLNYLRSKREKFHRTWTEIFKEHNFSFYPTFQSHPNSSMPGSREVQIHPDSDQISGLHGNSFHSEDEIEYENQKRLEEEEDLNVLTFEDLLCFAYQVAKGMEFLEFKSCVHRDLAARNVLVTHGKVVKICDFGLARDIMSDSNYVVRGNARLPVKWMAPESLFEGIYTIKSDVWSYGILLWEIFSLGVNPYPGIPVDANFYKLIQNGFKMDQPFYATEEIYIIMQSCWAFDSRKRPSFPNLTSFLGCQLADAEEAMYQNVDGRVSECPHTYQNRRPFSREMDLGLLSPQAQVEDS

Aurora kinase A = molecular target: T2, Aurora kinase A (Homo sapiens, UniProt O14965); assay: Inhibition of AurA
T2 sequence (O14965 whole entry): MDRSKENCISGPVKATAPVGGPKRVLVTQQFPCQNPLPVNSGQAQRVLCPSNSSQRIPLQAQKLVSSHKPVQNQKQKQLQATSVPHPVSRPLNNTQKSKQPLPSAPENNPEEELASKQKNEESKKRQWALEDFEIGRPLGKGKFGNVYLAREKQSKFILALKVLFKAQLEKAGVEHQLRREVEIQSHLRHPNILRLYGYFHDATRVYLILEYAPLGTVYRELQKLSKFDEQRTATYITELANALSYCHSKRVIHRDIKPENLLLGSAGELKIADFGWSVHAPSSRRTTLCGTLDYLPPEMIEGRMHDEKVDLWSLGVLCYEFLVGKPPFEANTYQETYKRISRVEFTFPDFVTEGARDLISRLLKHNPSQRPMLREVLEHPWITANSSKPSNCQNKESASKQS

[4] = molecular target: Macrophage-stimulating protein receptor (Homo sapiens, UniProt Q04912); assay: Inhibition of RON
[5] = molecular target: High affinity nerve growth factor receptor (Homo sapiens, UniProt P04629); assay: Inhibition of TRKA
[6] = Cmax in rat at 10 mg/kg, po; assay type: ADME, organism-based; parameters: dose 10 mg/kg, route oral; settings: in vivo
How it was run: (§1)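 Rat pharmacokinetics: 10 mg/kg dose given, three rats per group.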

[7] = Volume of distribution at steady state in rat at 10 mg/kg, iv; assay type: ADME, organism-based; parameters: dose 10 mg/kg, route intravenous; settings: in vivo, read-out: Vdss; how it was run: as §1
[8] = Oral bioavailability in rat at 10 mg/kg; assay type: ADME, organism-based; settings: in vivo; how it was run: as §1
[9] = AUC in rat at 10 mg/kg, iv; assay type: ADME, organism-based; parameters: dose 10 mg/kg, route intravenous; settings: plasma; how it was run: as §1
[10] = Clearance in rat at 10 mg/kg, iv; assay type: ADME, organism-based; parameters: dose 10 mg/kg, route intravenous; settings: in vivo; how it was run: as §1
[11] = AUC in rat at 10 mg/kg, po; assay type: ADME, organism-based; parameters: dose 10 mg/kg, route oral; settings: plasma; how it was run: as §1

Hepatocyte growth factor receptor, sequence (P08581 whole entry): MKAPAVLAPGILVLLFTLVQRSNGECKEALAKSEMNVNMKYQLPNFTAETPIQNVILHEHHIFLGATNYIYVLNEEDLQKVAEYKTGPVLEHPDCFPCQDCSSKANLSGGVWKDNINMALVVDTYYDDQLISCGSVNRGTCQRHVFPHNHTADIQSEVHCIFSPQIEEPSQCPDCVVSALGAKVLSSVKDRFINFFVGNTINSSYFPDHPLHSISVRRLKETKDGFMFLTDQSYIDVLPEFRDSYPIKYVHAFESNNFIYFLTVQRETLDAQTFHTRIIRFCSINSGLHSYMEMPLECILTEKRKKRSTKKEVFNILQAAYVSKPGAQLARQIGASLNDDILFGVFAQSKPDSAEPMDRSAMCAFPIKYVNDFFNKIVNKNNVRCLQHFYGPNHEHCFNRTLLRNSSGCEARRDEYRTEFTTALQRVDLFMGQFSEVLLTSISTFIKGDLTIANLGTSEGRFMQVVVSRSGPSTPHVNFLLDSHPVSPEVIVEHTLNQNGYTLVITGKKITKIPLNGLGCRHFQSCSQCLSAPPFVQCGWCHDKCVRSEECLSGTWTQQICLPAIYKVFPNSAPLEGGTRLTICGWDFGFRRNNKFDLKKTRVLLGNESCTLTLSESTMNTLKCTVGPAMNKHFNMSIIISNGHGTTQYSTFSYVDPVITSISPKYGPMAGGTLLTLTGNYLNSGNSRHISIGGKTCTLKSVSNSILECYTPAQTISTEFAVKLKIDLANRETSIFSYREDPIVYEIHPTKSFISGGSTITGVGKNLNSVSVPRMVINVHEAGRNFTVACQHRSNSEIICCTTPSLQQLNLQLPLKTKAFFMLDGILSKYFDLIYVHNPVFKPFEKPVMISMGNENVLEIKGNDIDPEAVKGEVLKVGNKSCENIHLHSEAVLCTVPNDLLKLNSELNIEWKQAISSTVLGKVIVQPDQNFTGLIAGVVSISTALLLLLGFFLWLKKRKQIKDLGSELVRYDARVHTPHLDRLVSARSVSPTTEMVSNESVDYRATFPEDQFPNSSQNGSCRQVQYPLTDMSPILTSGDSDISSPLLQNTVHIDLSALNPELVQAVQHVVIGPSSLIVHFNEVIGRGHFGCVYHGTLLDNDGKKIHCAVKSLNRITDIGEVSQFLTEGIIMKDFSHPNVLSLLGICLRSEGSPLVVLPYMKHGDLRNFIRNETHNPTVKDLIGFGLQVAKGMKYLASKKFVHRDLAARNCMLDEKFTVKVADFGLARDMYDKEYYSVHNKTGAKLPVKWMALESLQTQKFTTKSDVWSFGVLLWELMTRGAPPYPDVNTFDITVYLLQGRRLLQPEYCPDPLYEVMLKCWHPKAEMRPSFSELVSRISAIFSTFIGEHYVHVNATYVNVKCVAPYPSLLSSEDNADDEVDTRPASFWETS
High affinity nerve growth factor receptor, sequence (P04629 whole entry): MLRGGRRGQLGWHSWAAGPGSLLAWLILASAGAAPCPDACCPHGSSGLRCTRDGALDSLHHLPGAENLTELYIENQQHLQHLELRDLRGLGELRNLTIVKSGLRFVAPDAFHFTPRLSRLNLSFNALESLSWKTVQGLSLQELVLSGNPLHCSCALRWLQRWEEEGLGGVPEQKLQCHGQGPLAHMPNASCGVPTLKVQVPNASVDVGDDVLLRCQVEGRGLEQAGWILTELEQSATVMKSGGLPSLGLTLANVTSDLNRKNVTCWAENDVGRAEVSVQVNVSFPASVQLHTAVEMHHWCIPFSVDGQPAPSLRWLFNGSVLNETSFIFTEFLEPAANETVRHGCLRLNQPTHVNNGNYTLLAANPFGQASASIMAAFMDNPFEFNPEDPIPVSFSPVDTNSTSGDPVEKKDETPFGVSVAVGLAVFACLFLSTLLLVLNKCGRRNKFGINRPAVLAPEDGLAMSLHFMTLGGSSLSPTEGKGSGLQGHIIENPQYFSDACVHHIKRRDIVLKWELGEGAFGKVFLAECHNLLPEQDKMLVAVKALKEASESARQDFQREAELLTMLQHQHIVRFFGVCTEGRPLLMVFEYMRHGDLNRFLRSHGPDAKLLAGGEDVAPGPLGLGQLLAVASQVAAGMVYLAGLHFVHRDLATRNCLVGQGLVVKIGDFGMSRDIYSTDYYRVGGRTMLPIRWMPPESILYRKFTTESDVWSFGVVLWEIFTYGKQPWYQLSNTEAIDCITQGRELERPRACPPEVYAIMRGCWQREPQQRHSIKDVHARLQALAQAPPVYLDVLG
Macrophage-stimulating protein receptor, sequence (Q04912 25-304 limits assumed): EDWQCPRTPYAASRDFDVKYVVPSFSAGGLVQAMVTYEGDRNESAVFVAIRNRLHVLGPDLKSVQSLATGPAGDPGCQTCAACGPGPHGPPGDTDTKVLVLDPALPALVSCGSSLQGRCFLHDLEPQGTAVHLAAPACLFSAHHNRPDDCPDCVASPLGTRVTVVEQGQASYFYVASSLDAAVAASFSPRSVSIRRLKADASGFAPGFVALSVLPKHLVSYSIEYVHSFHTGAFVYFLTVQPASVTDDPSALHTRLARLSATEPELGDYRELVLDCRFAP
Macrophage-stimulating protein receptor, sequence (Q04912 310-1400 limits assumed): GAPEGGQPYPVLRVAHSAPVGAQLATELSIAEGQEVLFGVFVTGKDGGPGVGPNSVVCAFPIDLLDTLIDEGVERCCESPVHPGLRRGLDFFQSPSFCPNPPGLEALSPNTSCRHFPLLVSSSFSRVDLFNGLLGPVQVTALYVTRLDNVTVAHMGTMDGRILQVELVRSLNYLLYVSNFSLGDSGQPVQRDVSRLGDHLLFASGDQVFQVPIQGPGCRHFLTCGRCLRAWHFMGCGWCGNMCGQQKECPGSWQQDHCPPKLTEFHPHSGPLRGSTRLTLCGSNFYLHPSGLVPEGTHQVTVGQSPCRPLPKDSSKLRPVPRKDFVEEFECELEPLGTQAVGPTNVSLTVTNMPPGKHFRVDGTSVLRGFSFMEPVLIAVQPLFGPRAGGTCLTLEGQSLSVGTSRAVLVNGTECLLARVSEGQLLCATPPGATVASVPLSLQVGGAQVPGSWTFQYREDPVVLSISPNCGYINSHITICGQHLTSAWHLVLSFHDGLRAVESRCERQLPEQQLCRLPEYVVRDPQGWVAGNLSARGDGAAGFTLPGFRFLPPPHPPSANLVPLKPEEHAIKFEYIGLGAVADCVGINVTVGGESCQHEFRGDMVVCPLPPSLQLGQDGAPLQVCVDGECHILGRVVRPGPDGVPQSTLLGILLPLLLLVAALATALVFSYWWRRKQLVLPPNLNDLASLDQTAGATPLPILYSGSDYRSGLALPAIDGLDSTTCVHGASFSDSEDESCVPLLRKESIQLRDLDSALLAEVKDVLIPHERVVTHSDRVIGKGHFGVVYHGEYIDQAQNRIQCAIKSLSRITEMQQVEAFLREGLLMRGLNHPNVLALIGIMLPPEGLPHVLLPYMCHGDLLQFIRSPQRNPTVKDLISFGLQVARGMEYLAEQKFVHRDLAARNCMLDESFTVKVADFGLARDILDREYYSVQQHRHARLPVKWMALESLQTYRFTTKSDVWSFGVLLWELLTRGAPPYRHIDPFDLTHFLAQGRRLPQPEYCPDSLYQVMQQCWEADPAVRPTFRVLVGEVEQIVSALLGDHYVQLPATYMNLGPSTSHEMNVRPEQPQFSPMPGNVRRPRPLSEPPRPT

SMILES | GI50 (NCI-N87) | GI50 (MKN-45) | IC50 [1] | GI50 [2] | GI50 (SNU-5) | also measured
O=c1[nH]ccc2c(Cc3nnc4ccc(-c5cccc(Cl)c5)nn34)cccc12 | > 10 µM | 0.011 µM | 0.007 µM | 0.053 µM | 0.019 µM | –
N#Cc1cccc(-c2ccc3nnc(Cc4cccc5c(=O)[nH]ccc45)n3n2)c1 | > 10 µM | 0.036 µM | 0.003 µM | 0.059 µM | 0.12 µM | –
O=c1[nH]ccc2c(Cc3nnc4ccc(-c5cccnc5)nn34)cccc12 | > 10 µM | 0.42 µM | 0.005 µM | 0.4 µM | 0.45 µM | –
Cn1cc(-c2ccc3nnc(Cc4cccc5c(=O)[nH]ccc45)n3n2)cn1 | > 10 µM | 0.13 µM | 0.002 µM | 0.064 µM | 0.69 µM | IC50 [3]: > 10 µM; IC50 (Aurora kinase A): > 10 µM; IC50 [4]: > 10 µM; IC50 [5]: > 10 µM
O=c1[nH]ccc2c(Cc3nnc4ccc(-c5cccc([N+](=O)[O-])c5)nn34)cccc12 | – | – | 0.004 µM | – | – | –
Cn1ccc2c(Cc3nnc4ccc(-c5cccc(F)c5)nn34)cccc2c1=O | – | – | 0.073 µM | – | – | –
O=c1[nH]ccc2c(Cc3nnc4ccc(-c5ccccc5)nn34)cccc12 | > 10 µM | 0.038 µM | 0.003 µM | 0.071 µM | 0.059 µM | IC50 [3]: > 10 µM; IC50 (Aurora kinase A): > 10 µM; IC50 [4]: > 10 µM; Cmax [6]: 0.3 µg/mL; Vd [7]: 6.4 L/kg; bioavailability [8]: 35%; AUC [9]: 11.2 µg·h/mL; IC50 [5]: > 10 µM; clearance [10]: 0.8 L/h/kg; AUC [11]: 3.9 µg·h/mL
COc1cccc(-c2ccc3nnc(Cc4cccc5c(=O)[nH]ccc45)n3n2)c1 | > 10 µM | 0.095 µM | 0.005 µM | 0.1 µM | 0.13 µM | –
O=c1[nH]ccc2c(Cc3nnc4ccc(-c5csc6ccccc56)nn34)cccc12 | – | – | 0.014 µM | – | – | –
O=c1[nH]ccc2c(Cc3nnc4ccc(-c5ccccc5Cl)nn34)cccc12 | – | – | 0.004 µM | – | – | –
Cc1ccccc1-c1ccc2nnc(Cc3cccc4c(=O)[nH]ccc34)n2n1 | – | – | 0.072 µM | – | – | –
O=c1[nH]ccc2c(Cc3nnc4ccc(-c5cccc(O)c5)nn34)cccc12 | > 10 µM | 0.47 µM | 0.003 µM | 0.6 µM | 1.1 µM | –
O=c1[nH]ccc2c(Cc3nnc4ccc(-c5cn[nH]c5)nn34)cccc12 | – | – | 0.005 µM | – | – | –
O=c1[nH]ccc2c(Cc3nnc4ccc(-c5cccc(F)c5)nn34)cccc12 | > 10 µM | 0.042 µM | 0.003 µM | 0.13 µM | 0.052 µM | –
O=c1[nH]ccc2c(Cc3nnc4ccc(-c5cnn(CCO)c5)nn34)cccc12 | – | – | 0.002 µM | – | – | –
O=c1[nH]ccc2c(Cc3nnc4ccc(N5CCCC5)nn34)cccc12 | – | – | 0.027 µM | – | – | –
O=c1[nH]ccc2c(Cc3nnc4ccc(N5CCCCC5)nn34)cccc12 | – | – | 0.029 µM | – | – | –
O=c1[nH]ccc2c(Cc3nnc4ccc(-c5ccsc5)nn34)cccc12 | > 10 µM | 0.032 µM | 0.004 µM | 0.17 µM | 0.056 µM | –
O=c1[nH]ccc2c(Cc3nnc4ccc(-c5cnn(C6CCNCC6)c5)nn34)cccc12 | – | – | 0.027 µM | – | – | –
CCn1ccc2c(Cc3nnc4ccc(-c5cccc(F)c5)nn34)cccc2c1=O | – | – | 0.072 µM | – | – | –

Reference: ChEMBL document CHEMBL1921685, “Design and synthesis of triazolopyridazines substituted with methylisoquinolinone as selective c-Met kinase inhibitors” (Bioorg Med Chem Lett, 2011)
